Test results published in ChEMBL document CHEMBL4033712, “Synthesis and biological evaluation of new C-12(α/β)-(N-) sulfamoyl-phenylamino-14-deoxy-andrographolide derivatives as potent anti-cancer agents” (Bioorg Med Chem Lett, 2017).

Experiments:
Assay type in all cases: functional
EKVX = experiment: Growth inhibition of human EKVX cells incubated for 48 hrs by sulforhodamine B assay
Method in brief: (§1)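 NCI-60 five-dose screen at 0.01, 0.1, 1, 10 and 100 µM, 48 h incubation, sulforhodamine B end point. GI50 (50% decrease in net growth), TGI (total growth inhibition) and LC50 (net 50% loss of initial cells) taken from log concentration versus % growth inhibition curves.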

NCI-H23 = experiment: Growth inhibition of human NCI-H23 cells incubated for 48 hrs by sulforhodamine B assay; conditions: NCI-H23, 48 h; method in brief: as §1
NCI-H322M = experiment: Growth inhibition of human NCI-H322M cells incubated for 48 hrs by sulforhodamine B assay; method in brief: as §1
COLO 205 = experiment: Growth inhibition of human COLO205 cells incubated for 48 hrs by sulforhodamine B assay; conditions: COLO 205, 48 h; method in brief: as §1
HCT-15 = experiment: Growth inhibition of human HCT15 cells incubated for 48 hrs by sulforhodamine B assay; conditions: HCT-15, 48 h; method in brief: as §1
HT-29 = experiment: Growth inhibition of human HT-29 cells incubated for 48 hrs by sulforhodamine B assay; conditions: HT-29, 48 h; method in brief: as §1
KM12 = experiment: Growth inhibition of human KM12 cells incubated for 48 hrs by sulforhodamine B assay; conditions: KM12, 48 h; method in brief: as §1
SF-268 = experiment: Growth inhibition of human SF268 cells incubated for 48 hrs by sulforhodamine B assay; conditions: SF-268, 48 h
Method in brief: (§2)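 NCI 60 human tumour cell line panel, five-dose study at 0.01, 0.1, 1, 10 and 100 µM, 48 h incubation. Sulforhodamine B protein-binding dye end point. GI50 (50% decrease in net cell growth), TGI (total growth inhibition) and LC50 (net 50% loss of initial cells) read from log concentration versus % growth inhibition curves.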

SNB-19 [1] = experiment: Growth inhibition of human SNB19 cells incubated for 48 hrs by sulforhodamine B assay; conditions: SNB-19, 48 h; method in brief: as §2
SNB-75 = experiment: Growth inhibition of human SNB75 cells incubated for 48 hrs by sulforhodamine B assay; conditions: SNB-75, 48 h; method in brief: as §2
M14 = experiment: Growth inhibition of human M14 cells incubated for 48 hrs by sulforhodamine B assay; conditions: M14, 48 h; method in brief: as §1
SK-MEL-5 = experiment: Growth inhibition of human SK-MEL-5 cells incubated for 48 hrs by sulforhodamine B assay; conditions: SK-MEL-5, 48 h; method in brief: as §2
IGROV-1 = experiment: Growth inhibition of human IGROV1 cells incubated for 48 hrs by sulforhodamine B assay; conditions: IGROV-1, 48 h; method in brief: as §1
OVCAR-4 = experiment: Growth inhibition of human OVCAR4 cells incubated for 48 hrs by sulforhodamine B assay; conditions: OVCAR-4, 48 h; method in brief: as §1
OVCAR-8 = experiment: Growth inhibition of human OVCAR8 cells incubated for 48 hrs by sulforhodamine B assay; conditions: OVCAR-8, 48 h; method in brief: as §1
786-0 = experiment: Growth inhibition of human 786-0 cells incubated for 48 hrs by sulforhodamine B assay; conditions: 786-0, 48 h; method in brief: as §1
A498 = experiment: Growth inhibition of human A498 cells incubated for 48 hrs by sulforhodamine B assay; conditions: A498, 48 h; method in brief: as §1
ACHN = experiment: Growth inhibition of human ACHN cells incubated for 48 hrs by sulforhodamine B assay; method in brief: as §1
RXF 393 = experiment: Growth inhibition of human RXF393 cells incubated for 48 hrs by sulforhodamine B assay; conditions: RXF 393, 48 h; method in brief: as §2
SN12C = experiment: Growth inhibition of human SN12C cells incubated for 48 hrs by sulforhodamine B assay; method in brief: as §2
TK-10 = experiment: Growth inhibition of human TK10 cells incubated for 48 hrs by sulforhodamine B assay; conditions: TK-10, 48 h; method in brief: as §2
PC-3 = experiment: Growth inhibition of human PC3 cells incubated for 48 hrs by sulforhodamine B assay; conditions: PC-3, 48 h; method in brief: as §1
MDA-MB-231 = experiment: Growth inhibition of human MDA-MB-231 cells incubated for 48 hrs by sulforhodamine B assay; conditions: MDA-MB-231, 48 h; method in brief: as §1
Hs-578T = experiment: Growth inhibition of human Hs 578T cells incubated for 48 hrs by sulforhodamine B assay; method in brief: as §1
BT-549 = experiment: Growth inhibition of human BT549 cells incubated for 48 hrs by sulforhodamine B assay; conditions: BT-549, 48 h; method in brief: as §1
MDA-MB-468 = experiment: Growth inhibition of human MDA-MB-468 cells incubated for 48 hrs by sulforhodamine B assay; conditions: MDA-MB-468, 48 h; method in brief: as §1
HOP-92 = experiment: Anticancer activity against human HOP92 cells assessed as cell growth at 10 uM after 48 hrs by sulforhodamine B assay relative to control; conditions: HOP-92, 48 h, read-out: Activity
Method in brief: (§3)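 Single-dose NCI-60 panel screen: compound added at 10 µM and the culture incubated 48 h. The end point was read by protein staining with sulforhodamine B. The value is percent growth of treated cells relative to untreated control cells, reported as a mean graph across the panel.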

SF-539 = experiment: Anticancer activity against human SF539 cells assessed as cell growth at 10 uM after 48 hrs by sulforhodamine B assay relative to control; conditions: SF-539, 48 h, read-out: Activity; method in brief: as §3
SNB-19 [2] = experiment: Anticancer activity against human SNB19 cells assessed as cell growth at 10 uM after 48 hrs by sulforhodamine B assay relative to control; conditions: SNB-19, 48 h, read-out: Activity; method in brief: as §3
[3] = read-out: LC50 (the source's name)

C=C1CC[C@@H]2[C@](C)(COC(C)=O)[C@H](OC(C)=O)CC[C@@]2(C)[C@H]1CC(Nc1ccc(S(=O)(=O)Nc2ncccn2)cc1)C1=CCOC1=O (some centres undefined)
GI50 (EKVX): 8.18 µM | TGI (EKVX): 20.6 µM | CC50 (EKVX; [3]): 45.6 µM | GI50 (NCI-H23): 2110 nM | TGI (NCI-H23): 5.38 µM | CC50 (NCI-H23; [3]): 26.7 µM | GI50 (NCI-H322M): 3.12 µM | TGI (NCI-H322M): 11.1 µM | CC50 (NCI-H322M; [3]): 35.6 µM | GI50 (COLO 205): 1780 nM | TGI (COLO 205): 3.8 µM | CC50 (COLO 205; [3]): 8.11 µM | GI50 (HCT-15): 1210 nM | TGI (HCT-15): 3.32 µM | CC50 (HCT-15; [3]): 9.15 µM | GI50 (HT-29): 1030 nM | TGI (HT-29): 2790 nM | GI50 (KM12): 2330 nM | TGI (KM12): 5.54 µM | CC50 (KM12; [3]): 17.8 µM | GI50 (SF-268): 1930 nM | TGI (SF-268): 4.16 µM | CC50 (SF-268; [3]): 8.97 µM | GI50 (SNB-19 [1]): 1630 nM | TGI (SNB-19 [1]): 3.76 µM | CC50 (SNB-19 [1]; [3]): 8.65 µM | GI50 (SNB-75): 1270 nM | TGI (SNB-75): 3.23 µM | CC50 (SNB-75; [3]): 8.2 µM | GI50 (M14): 1440 nM | TGI (M14): 3.98 µM | CC50 (M14; [3]): 15.9 µM | GI50 (SK-MEL-5): 1900 nM | TGI (SK-MEL-5): 3.85 µM | CC50 (SK-MEL-5; [3]): 7.81 µM | GI50 (IGROV-1): 2040 nM | TGI (IGROV-1): 4.41 µM | CC50 (IGROV-1; [3]): 9.53 µM | GI50 (OVCAR-4): 1850 nM | LC50 (OVCAR-4): 19.3 µM | TGI (OVCAR-4): 5.26 µM | GI50 (OVCAR-8): 1480 nM | TGI (OVCAR-8): 3.55 µM | CC50 (OVCAR-8; [3]): 8.53 µM | GI50 (786-0): 1770 nM | LC50 (concentration giving net 50% loss of initial cells) (786-0): 6.51 µM | TGI (786-0): 3.39 µM | GI50 (A498): 12.3 µM | LC50 (concentration giving net 50% loss of initial cells) (A498): 49.9 µM | TGI (A498): 24.7 µM | GI50 (ACHN): 1720 nM | TGI (ACHN): 3.27 µM | CC50 (ACHN; [3]): 6.2 µM | GI50 (RXF 393): 1950 nM | TGI (RXF 393): 3.58 µM | CC50 (RXF 393; [3]): 6.6 µM | GI50 (SN12C): 430 nM | TGI (SN12C): 1960 nM | CC50 (SN12C; [3]): 5.82 µM | GI50 (TK-10): 2770 nM | TGI (TK-10): 6.03 µM | CC50 (TK-10; [3]): 18.3 µM | GI50 (PC-3): 2110 nM | TGI (PC-3): 5.07 µM | CC50 (PC-3; [3]): 17.5 µM | GI50 (MDA-MB-231): 1950 nM | LC50 (concentration giving net 50% loss of initial cells) (MDA-MB-231): 7.91 µM | TGI (MDA-MB-231): 3.93 µM | GI50 (Hs-578T): 3.54 µM | LC50 (Hs-578T): > 100 µM | TGI (Hs-578T): 24.4 µM | GI50 (BT-549): 1640 nM | TGI (BT-549): 3.39 µM | CC50 (BT-549; [3]): 7.04 µM | GI50 (MDA-MB-468): 1330 nM | TGI (MDA-MB-468): 3.57 µM | growth at 10 µM (HOP-92): 56.3% | growth at 10 µM (SF-539): -69% | growth at 10 µM (SNB-19 [2]): 36.7%
